Legend:
[1] = molecular target: Protein kinase C theta type (Homo sapiens) (UniProt Q04759); assay: Inhibition of PRKCQ at 1 uM in presence of 10 uM ATP by Select Screen kinase assay relative to untreated control
[2] = molecular target: Tyrosine-protein kinase FRK (Homo sapiens) (UniProt P42685); assay: Inhibition of FRK at 1 uM in presence of 10 uM ATP by Select Screen kinase assay relative to untreated control
In short: (§1)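 Part of a 220-kinase panel of purified kinases, each tested with compound at 1 μM. Percent inhibition was measured in the Invitrogen SelectScreen profiling assay.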

[3] = molecular target: Platelet-derived growth factor receptor beta (Homo sapiens) (UniProt P09619); assay: Inhibition of PDGFRbeta at 1 uM in presence of 100 uM ATP by Select Screen kinase assay relative to untreated control
[4] = molecular target: Aurora kinase B (Homo sapiens) (UniProt Q96GD4); assay: Inhibition of AURKB at 1 uM in presence of 10 uM ATP by Select Screen kinase assay relative to untreated control
[5] = molecular target: Casein kinase II subunit alpha (Homo sapiens) (UniProt P68400); assay: Inhibition of CSNK2A1 at 1 uM in presence of 10 uM ATP by Select Screen kinase assay relative to untreated control; in short: as §1
[6] = tested on: Tyrosine-protein kinase ABL1 (Homo sapiens), P00519 [T315I]; assay: Inhibition of ABL1 T315I mutant at 1 uM in presence of 10 uM ATP by Select Screen kinase assay relative to untreated control
In short: (§2)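 Single-point screen at 1 μM against a panel of 220 purified kinases, run by Invitrogen staff as a SelectScreen profiling service. Read-out is percent inhibition of kinase activity.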

[7] = molecular target: Dual specificity tyrosine-phosphorylation-regulated kinase 4 (Homo sapiens) (UniProt Q9NR20); assay: Inhibition of DYRK4 at 1 uM in presence of 10 uM ATP by Select Screen kinase assay relative to untreated control
In short: (§3)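 Profiling panel of 220 purified kinases (SelectScreen), each compound tested at 1 μM. Read-out is percent inhibition of kinase activity.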

[8] = molecular target: Serine/threonine-protein kinase BRSK1 (Homo sapiens) (UniProt Q8TDC3); assay: Inhibition of BRSK1 at 1 uM in presence of 10 uM ATP by Select Screen kinase assay relative to untreated control; in short: as §2
[9] = molecular target: Dual specificity tyrosine-phosphorylation-regulated kinase 3 (Homo sapiens) (UniProt O43781); assay: Inhibition of DYRK3 at 1 uM in presence of 10 uM ATP by Select Screen kinase assay relative to untreated control; in short: as §1
[10] = molecular target: Serine/threonine-protein kinase MARK1 (Homo sapiens) (UniProt Q9P0L2); assay: Inhibition of MARK1 at 1 uM in presence of 10 uM ATP by Select Screen kinase assay relative to untreated control
[11] = molecular target: Serine/threonine-protein kinase PLK2 (Homo sapiens) (UniProt Q9NYY3); assay: Inhibition of PLK2 at 1 uM in presence of 10 uM ATP by Select Screen kinase assay relative to untreated control
[12] = molecular target: Serine/threonine-protein kinase PAK 4 (Homo sapiens) (UniProt O96013); assay: Inhibition of PAK4 at 1 uM in presence of 10 uM ATP by Select Screen kinase assay relative to untreated control
[13] = molecular target: Serine/threonine-protein kinase 4 (Homo sapiens) (UniProt Q13043); assay: Inhibition of STK4 at 1 uM in presence of 10 uM ATP by Select Screen kinase assay relative to untreated control
In short: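 Commercial SelectScreen profiling panel of 220 purified kinases. Each kinase was tested at a single inhibitor concentration of 1 μM, and activity was expressed as percent inhibition.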

[14] = molecular target: Serine/threonine-protein kinase pim-2 (Homo sapiens) (UniProt Q9P1W9); assay: Inhibition of PIM2 at 1 uM in presence of 10 uM ATP by Select Screen kinase assay relative to untreated control
[15] = molecular target: Serine/threonine-protein kinase MRCK alpha (Homo sapiens) (UniProt Q5VT25); assay: Inhibition of CDC42 binding protein alpha at 1 uM in presence of 10 uM ATP by Select Screen kinase assay relative to untreated control; in short: as §2
[16] = molecular target: Mast/stem cell growth factor receptor Kit (Homo sapiens) (UniProt P10721); assay: Inhibition of KIT at 1 uM in presence of 100 uM ATP by Select Screen kinase assay relative to untreated control
In short: (§4)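 Single-concentration profiling at 1 μM against a panel of 220 purified kinases, run as an outsourced SelectScreen kinase profiling service. Activity is expressed as percent inhibition.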

[17] = molecular target: Calcium/calmodulin-dependent protein kinase type 1D (Homo sapiens) (UniProt Q8IU85); assay: Inhibition of CAMK1D at 1 uM in presence of 10 uM ATP by Select Screen kinase assay relative to untreated control; in short: as §2
[18] = molecular target: Vascular endothelial growth factor receptor 2 (Homo sapiens) (UniProt P35968); assay: Inhibition of KDR at 1 uM in presence of 10 uM ATP by Select Screen kinase assay relative to untreated control; in short: as §4
[19] = molecular target: Protein kinase C eta type (Homo sapiens) (UniProt P24723); assay: Inhibition of PRKCH at 1 uM in presence of 10 uM ATP by Select Screen kinase assay relative to untreated control
[20] = molecular target: Protein kinase C delta type (Homo sapiens) (UniProt Q05655); assay: Inhibition of PRKCD at 1 uM in presence of 10 uM ATP by Select Screen kinase assay relative to untreated control; in short: as §3
[21] = molecular target: Serine/threonine-protein kinase 3 (Homo sapiens) (UniProt Q13188); assay: Inhibition of STK3 at 1 uM in presence of 10 uM ATP by Select Screen kinase assay relative to untreated control
[22] = molecular target: Mitogen-activated protein kinase kinase kinase kinase 2 (Homo sapiens) (UniProt Q12851); assay: Inhibition of MAP4K2 at 1 uM in presence of 10 uM ATP by Select Screen kinase assay relative to untreated control
[23] = molecular target: Protein kinase C epsilon type (Homo sapiens) (UniProt Q02156); assay: Inhibition of PKCE at 1 uM in presence of 10 uM ATP by Select Screen kinase assay relative to untreated control
[24] = tested on: Proto-oncogene tyrosine-protein kinase receptor Ret (Homo sapiens), P07949 [Y791F]; assay: Inhibition of RET Y791F mutant at 1 uM in presence of 10 uM ATP by Select Screen kinase assay relative to untreated control; in short: as §3
[25] = molecular target: Protein kinase C alpha type (Homo sapiens) (UniProt P17252); assay: Inhibition of PRKCA at 1 uM in presence of 10 uM ATP by Select Screen kinase assay relative to untreated control
[26] = molecular target: Ephrin type-B receptor 3 (Homo sapiens) (UniProt P54753); assay: Inhibition of EPHB3 at 1 uM in presence of 10 uM ATP by Select Screen kinase assay relative to untreated control; in short: as §1
[27] = molecular target: MAP kinase-activated protein kinase 3 (Homo sapiens) (UniProt Q16644); assay: Inhibition of MAPKAPK3 at 1 uM in presence of 10 uM ATP by Select Screen kinase assay relative to untreated control
MAP kinase-activated protein kinase 3 (Homo sapiens), sequence (Q16644 whole entry, looked up): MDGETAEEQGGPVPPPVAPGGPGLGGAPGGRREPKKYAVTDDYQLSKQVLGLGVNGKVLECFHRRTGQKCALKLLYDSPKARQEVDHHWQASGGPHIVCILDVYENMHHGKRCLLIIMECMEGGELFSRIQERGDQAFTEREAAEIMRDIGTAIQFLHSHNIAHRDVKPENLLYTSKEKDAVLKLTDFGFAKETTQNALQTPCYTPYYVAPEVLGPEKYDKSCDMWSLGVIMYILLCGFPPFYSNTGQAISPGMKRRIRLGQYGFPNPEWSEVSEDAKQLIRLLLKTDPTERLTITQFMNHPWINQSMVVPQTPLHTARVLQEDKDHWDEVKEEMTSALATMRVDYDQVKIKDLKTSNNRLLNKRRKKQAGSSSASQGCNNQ

Serine/threonine-protein kinase PAK 4 (Homo sapiens), sequence (O96013 whole entry, looked up): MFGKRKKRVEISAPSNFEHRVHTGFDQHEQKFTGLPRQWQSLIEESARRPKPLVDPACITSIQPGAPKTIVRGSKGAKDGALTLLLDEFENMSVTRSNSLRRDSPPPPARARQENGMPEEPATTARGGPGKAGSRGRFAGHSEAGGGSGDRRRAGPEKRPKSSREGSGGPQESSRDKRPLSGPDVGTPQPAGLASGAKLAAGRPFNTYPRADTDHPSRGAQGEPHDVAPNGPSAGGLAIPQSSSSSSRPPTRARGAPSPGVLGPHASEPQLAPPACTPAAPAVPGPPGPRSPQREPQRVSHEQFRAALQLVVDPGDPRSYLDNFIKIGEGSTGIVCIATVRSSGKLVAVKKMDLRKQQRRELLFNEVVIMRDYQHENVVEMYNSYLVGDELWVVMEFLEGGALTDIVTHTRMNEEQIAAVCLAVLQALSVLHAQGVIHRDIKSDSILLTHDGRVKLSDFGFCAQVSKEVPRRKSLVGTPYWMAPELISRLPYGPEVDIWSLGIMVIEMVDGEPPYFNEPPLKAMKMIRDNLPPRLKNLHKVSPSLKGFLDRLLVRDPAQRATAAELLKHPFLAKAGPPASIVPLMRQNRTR
Protein kinase C delta type (Homo sapiens), sequence (Q05655 whole entry, looked up): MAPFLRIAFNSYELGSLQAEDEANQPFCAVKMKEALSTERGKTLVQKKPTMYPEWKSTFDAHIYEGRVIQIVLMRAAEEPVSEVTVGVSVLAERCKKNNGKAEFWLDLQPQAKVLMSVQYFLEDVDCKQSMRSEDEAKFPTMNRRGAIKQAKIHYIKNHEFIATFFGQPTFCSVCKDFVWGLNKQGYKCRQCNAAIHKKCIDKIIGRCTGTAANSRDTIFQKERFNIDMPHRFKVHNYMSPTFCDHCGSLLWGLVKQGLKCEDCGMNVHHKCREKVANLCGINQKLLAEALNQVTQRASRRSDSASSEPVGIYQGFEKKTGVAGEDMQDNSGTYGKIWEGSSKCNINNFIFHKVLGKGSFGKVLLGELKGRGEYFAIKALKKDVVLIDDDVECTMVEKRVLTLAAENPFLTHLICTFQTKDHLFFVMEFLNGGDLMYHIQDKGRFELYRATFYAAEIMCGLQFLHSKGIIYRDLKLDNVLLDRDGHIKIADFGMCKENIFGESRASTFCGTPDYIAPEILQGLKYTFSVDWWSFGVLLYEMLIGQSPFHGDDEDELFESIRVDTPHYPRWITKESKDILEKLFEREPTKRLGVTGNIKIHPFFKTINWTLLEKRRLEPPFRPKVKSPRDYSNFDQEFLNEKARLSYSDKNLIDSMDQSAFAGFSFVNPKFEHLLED
Serine/threonine-protein kinase BRSK1 (Homo sapiens), sequence (Q8TDC3 whole entry): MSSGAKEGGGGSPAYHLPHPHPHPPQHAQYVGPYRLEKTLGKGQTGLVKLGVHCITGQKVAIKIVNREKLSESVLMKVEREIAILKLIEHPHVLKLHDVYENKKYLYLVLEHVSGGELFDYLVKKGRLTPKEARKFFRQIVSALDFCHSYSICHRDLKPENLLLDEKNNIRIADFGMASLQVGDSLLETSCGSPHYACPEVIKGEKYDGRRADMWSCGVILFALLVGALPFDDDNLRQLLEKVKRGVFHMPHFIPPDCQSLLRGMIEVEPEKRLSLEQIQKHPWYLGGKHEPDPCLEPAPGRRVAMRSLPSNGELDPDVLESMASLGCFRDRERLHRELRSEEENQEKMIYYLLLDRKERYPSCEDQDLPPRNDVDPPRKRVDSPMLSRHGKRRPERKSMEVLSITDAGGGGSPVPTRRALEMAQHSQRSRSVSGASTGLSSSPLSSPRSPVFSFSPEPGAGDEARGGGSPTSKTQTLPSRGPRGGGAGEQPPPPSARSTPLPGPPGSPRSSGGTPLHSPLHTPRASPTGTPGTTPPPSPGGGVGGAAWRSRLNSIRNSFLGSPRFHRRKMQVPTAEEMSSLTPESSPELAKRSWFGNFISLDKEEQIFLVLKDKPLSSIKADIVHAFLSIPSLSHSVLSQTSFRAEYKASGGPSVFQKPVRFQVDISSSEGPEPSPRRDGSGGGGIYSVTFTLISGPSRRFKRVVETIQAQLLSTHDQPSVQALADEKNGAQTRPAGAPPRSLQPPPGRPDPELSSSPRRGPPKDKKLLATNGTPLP
Aurora kinase B (Homo sapiens), sequence (Q96GD4 whole entry, looked up): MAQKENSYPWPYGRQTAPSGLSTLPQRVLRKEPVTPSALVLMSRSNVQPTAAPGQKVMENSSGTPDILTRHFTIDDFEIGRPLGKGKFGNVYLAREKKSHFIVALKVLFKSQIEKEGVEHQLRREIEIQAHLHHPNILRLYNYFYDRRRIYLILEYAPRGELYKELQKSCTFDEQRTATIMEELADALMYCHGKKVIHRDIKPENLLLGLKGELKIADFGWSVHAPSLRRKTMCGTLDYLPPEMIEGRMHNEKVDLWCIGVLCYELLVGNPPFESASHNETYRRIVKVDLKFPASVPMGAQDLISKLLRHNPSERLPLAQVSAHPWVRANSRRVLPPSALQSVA
Mast/stem cell growth factor receptor Kit (Homo sapiens), sequence (P10721 whole entry): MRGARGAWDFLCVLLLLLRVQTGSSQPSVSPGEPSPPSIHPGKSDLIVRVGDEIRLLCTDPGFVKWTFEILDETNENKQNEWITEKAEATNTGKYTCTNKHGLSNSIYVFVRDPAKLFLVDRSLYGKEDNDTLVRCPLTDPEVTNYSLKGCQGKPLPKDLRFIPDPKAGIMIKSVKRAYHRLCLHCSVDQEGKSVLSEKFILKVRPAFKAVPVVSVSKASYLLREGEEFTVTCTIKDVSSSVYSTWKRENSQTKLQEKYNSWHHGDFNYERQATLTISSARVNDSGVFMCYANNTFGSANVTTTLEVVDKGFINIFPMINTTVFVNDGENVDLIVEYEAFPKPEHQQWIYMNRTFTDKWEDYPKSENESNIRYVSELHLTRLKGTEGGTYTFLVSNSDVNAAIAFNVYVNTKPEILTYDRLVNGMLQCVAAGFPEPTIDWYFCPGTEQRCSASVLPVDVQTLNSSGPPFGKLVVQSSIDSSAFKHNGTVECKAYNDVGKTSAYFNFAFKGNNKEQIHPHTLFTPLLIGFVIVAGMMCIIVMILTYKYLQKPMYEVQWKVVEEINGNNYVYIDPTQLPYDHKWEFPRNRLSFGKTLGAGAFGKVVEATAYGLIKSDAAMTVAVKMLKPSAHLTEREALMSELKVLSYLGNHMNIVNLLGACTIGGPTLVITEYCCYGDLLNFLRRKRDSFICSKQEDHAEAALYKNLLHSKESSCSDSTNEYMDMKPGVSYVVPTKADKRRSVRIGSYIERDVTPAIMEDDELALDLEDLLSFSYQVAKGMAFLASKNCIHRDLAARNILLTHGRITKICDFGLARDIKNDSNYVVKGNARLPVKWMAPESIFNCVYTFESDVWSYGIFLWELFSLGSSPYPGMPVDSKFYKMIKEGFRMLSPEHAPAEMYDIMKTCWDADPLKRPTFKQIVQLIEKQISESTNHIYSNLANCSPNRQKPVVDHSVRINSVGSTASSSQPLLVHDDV
Serine/threonine-protein kinase 3 (Homo sapiens), sequence (Q13188 whole entry): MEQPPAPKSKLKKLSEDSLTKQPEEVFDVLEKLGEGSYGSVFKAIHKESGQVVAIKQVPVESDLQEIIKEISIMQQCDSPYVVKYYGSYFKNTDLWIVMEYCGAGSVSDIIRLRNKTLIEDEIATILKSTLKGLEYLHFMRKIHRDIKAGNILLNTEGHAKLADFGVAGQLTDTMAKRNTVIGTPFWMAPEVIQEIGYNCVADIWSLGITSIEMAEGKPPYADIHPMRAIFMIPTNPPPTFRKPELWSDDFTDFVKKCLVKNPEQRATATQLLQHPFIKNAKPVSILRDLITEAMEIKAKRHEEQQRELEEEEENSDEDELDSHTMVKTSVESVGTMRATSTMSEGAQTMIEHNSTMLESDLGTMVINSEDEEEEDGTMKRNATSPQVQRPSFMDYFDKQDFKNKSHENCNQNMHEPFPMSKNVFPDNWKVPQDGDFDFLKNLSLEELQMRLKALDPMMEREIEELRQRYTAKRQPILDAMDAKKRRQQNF
Protein kinase C theta type (Homo sapiens), sequence (Q04759 whole entry, looked up): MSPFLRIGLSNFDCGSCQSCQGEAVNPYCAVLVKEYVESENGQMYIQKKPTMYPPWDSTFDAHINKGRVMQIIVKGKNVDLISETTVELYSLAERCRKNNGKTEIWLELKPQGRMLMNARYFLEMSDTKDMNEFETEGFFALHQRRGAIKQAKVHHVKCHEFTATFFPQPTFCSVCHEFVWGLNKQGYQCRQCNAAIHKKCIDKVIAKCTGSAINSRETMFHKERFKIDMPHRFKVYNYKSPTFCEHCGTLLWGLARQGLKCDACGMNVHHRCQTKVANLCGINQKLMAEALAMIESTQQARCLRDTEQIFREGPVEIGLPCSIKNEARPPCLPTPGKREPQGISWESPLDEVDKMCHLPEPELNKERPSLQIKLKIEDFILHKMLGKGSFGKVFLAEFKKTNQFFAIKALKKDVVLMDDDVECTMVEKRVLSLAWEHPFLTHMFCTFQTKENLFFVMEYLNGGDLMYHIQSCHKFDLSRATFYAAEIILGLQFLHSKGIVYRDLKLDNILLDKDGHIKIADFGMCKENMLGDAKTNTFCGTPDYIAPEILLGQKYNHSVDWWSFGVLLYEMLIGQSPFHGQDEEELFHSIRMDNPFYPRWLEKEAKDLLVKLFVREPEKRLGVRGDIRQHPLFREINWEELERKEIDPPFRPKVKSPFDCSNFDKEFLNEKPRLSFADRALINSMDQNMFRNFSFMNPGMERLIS

inhibition [1] [%] | inhibition [2] [%] | inhibition [3] [%] | inhibition [4] [%] | inhibition [5] [%] | inhibition [6] [%] | inhibition [7] [%] | inhibition [8] [%] | inhibition [9] [%] | inhibition [10] [%] | inhibition [11] [%] | inhibition [12] [%] | inhibition [13] [%] | inhibition [14] [%] | inhibition [15] [%] | inhibition [16] [%] | inhibition [17] [%] | inhibition [18] [%] | inhibition [19] [%] | inhibition [20] [%] | Compound | also measured
38 | 16 | 84 | 103 | 16 | 40 | 2 | 75 | 50 | 95 | 38 | 42 | 36 | 1 | 19 | 13 | 14 | 79 | 7 | 24 | O=C(NCCCNc1nc(Nc2cccc(NC(=O)N3CCCC3)c2)ncc1I)c1cccs1 | inhibition [21]: 21%; inhibition [22]: 97%; inhibition [23]: 47%; inhibition [24]: 91%; inhibition [25]: 61%; inhibition [26]: 10%; inhibition [27]: 10%
15 | 11 | 2 | 20 | 18 | 8 | 3 | 29 | 69 | 23 | 24 | 9 | 19 | -1 | -3 | -7 | 24 | 52 | 8 | -5 | COc1ccccc1N1CCN(c2ncnc3[nH]nc(Br)c23)CC1 | inhibition [21]: 9%; inhibition [22]: 18%; inhibition [23]: 13%; inhibition [24]: 48%; inhibition [25]: 21%; inhibition [26]: 13%; inhibition [27]: 11%

Source: ChEMBL document CHEMBL1250448, “Inhibitor hijacking of Akt activation” (Nat Chem Biol, 2009)
